Measured values reported in ChEMBL document CHEMBL1629658, “A 10-year survey of antifungal susceptibility of candidemia isolates from intensive care unit patients in Greece” (2009).
Values after ≈ are worked out from the molar mass of the structure shown. Numbered stars: 1 amine (or outer) side, 2 acyl side, 3 side chain; on linkers, the order of the positions; unused ones are H or OH. Bridge positions count the residues as written; N and C are the ends. Square brackets hold non-standard residues; d marks the D form. Peptide text beside a SMILES is read from it. * marks the point of attachment. hTyr(3S-OH,4S-OH,3'-OSO3H) = N[C@H](C(=O)O)[C@H](O)[C@@H](O)c1ccc(O)c(OS(=O)(=O)O)c1; pTerphenylCO(4''-OnC5H11) = CCCCCOc1ccc(-c2ccc(-c3ccc(C(=O)*)cc3)cc2)cc1; Orn(4R-OH,5R-OH) = O=C([C@H](C[C@@H](O)[C@@H](O)N[*:3])N[*:1])[*:2]; hTyr(3S-OH,4S-OH) = N[C@H](C(=O)O)[C@H](O)[C@@H](O)c1ccc(O)cc1; Pro(3S-OH,4S-Me) = C[C@H]1CN[C@H](C(=O)O)[C@H]1O; X1 = CCCCCOc1ccc(-c2cc(-c3ccc(C(=O)*)cc3)no2)cc1; Gln(3R-OH) = NC(=O)C[C@@H](O)[C@H](N)C(=O)O; Hyp = O=C(O)[C@@H]1C[C@@H](O)CN1

Assays:
Assay type in all cases: functional
Candida albicans = assay: Antifungal activity against Candida albicans isolated from candidemia patient by AFST-EUCAST microdilution method
Yarrowia lipolytica = assay: Antifungal activity against Candida lipolytica isolated from candidemia patient by AFST-EUCAST microdilution method
Candida parapsilosis [1] = assay: Antifungal activity against Candida parapsilosis isolated from candidemia patient by AFST-EUCAST microdilution method; settings: Lodderomyces parapsilosis
Candida dubliniensis = assay: Antifungal activity against Candida dubliniensis isolated from candidemia patient by AFST-EUCAST microdilution method
Candida tropicalis = assay: Antifungal activity against Candida tropicalis isolated from candidemia patient by AFST-EUCAST microdilution method
Kluyveromyces marxianus = assay: Antifungal activity against Candida kefyr isolated from candidemia patient by AFST-EUCAST microdilution method
Diutina rugosa = assay: Antifungal activity against Candida rugosa isolated from candidemia patient by AFST-EUCAST microdilution method
[2] = test system: Meyerozyma guilliermondii; assay: Antifungal activity against Candida guilliermondii isolated from candidemia patient by AFST-EUCAST microdilution method
[Candida] intermedia = Antifungal activity against Candida intermedia isolated from candidemia patient by AFST-EUCAST microdilution method; settings: Sungouiella intermedia
Pichia kudriavzevii [3] = assay: Antifungal activity against Candida krusei isolated from candidemia patient by AFST-EUCAST microdilution method
Clavispora lusitaniae = assay: Antifungal activity against Clavispora lusitaniae isolated from candidemia patient by AFST-EUCAST microdilution method
Wickerhamomyces anomalus = assay: Antifungal activity against Candida pelliculosa isolated from candidemia patient by AFST-EUCAST microdilution method; settings: Hansenula anomala
Nakaseomyces glabratus = assay: Antifungal activity against Candida glabrata isolated from candidemia patient by AFST-EUCAST microdilution method
[4] = Antifungal activity against Candida pulcherrima isolated from candidemia patient by AFST-EUCAST microdilution method; settings: Metschnikowia pulcherrima
Candida parapsilosis [5] = assay: Antifungal activity against Candida parapsilosis ATCC 22019 isolated from candidemia patient by AFST-EUCAST microdilution method; settings: Lodderomyces parapsilosis
Procedure, shortened: (§1)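 Designated quality-control strain included on every testing occasion and run by the AFST-EUCAST broth microdilution reference procedure (EDef 7.1) alongside the clinical isolates. Its MICs were checked against the reference range for EUCAST-evaluated drugs. Pure standard compounds were used: azoles, amphotericin B, flucytosine and echinocandins.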

Pichia kudriavzevii [6] = assay: Antifungal activity against Candida krusei ATCC 6258 isolated from candidemia patient by AFST-EUCAST microdilution method; procedure, shortened: as §1

Row | SMILES | MIC (Candida albicans) [µg/mL] | MIC90 (Candida albicans) [µg/mL] | MIC (Yarrowia lipolytica) [µg/mL] | MIC90 (Candida parapsilosis [1]) [µg/mL] | MIC (Candida dubliniensis) [µg/mL] | MIC90 (Candida tropicalis) [µg/mL] | MIC (Kluyveromyces marxianus) [µg/mL] | MIC (Diutina rugosa) [µg/mL] | MIC [2] [µg/mL] | MIC ([Candida] intermedia) [µg/mL] | MIC (Pichia kudriavzevii [3]) [µg/mL] | MIC90 (Pichia kudriavzevii [3]) [µg/mL] | MIC90 (Clavispora lusitaniae) [µg/mL] | MIC (Wickerhamomyces anomalus) [µg/mL] | MIC90 (Nakaseomyces glabratus) [µg/mL] | MIC [4] [µg/mL] | MIC (Candida parapsilosis [5]) [µg/mL] | MIC (Pichia kudriavzevii [6]) [µg/mL] | also measured
1 | C[C@@H]1[C@H](O)[C@@H](C)/C=C/C=C/C=C/C=C/C=C/C=C/C=C/[C@H](O[C@@H]2O[C@H](C)[C@@H](O)[C@H](N)[C@@H]2O)C[C@@H]2O[C@](O)(C[C@@H](O)C[C@@H](O)[C@H](O)CC[C@@H](O)C[C@@H](O)CC(=O)O[C@H]1C)C[C@H](O)[C@H]2C(=O)O [AMPHOTERICIN B] | 0.12 (≈ 0.13 µM) | 0.12 (≈ 0.13 µM) | 1 (≈ 1.08 µM) | 0.25 (≈ 0.271 µM) | 0.06 (≈ 0.0649 µM) | 0.25 (≈ 0.271 µM) | 0.5 (≈ 0.541 µM) | 0.12 (≈ 0.13 µM) | 0.5 (≈ 0.541 µM) | 0.5 (≈ 0.541 µM) | 0.25 (≈ 0.271 µM) | 0.25 (≈ 0.271 µM) | 4 (≈ 4.33 µM) | 0.25 (≈ 0.271 µM) | 0.5 (≈ 0.541 µM) | 0.12 (≈ 0.13 µM) |  |  | MIC (Candida tropicalis): 0.25 µg/mL (≈ 0.271 µM); MIC (Nakaseomyces glabratus): 0.5 µg/mL (≈ 0.541 µM)
2 | CC[C@H](C)C[C@H](C)CCCCCCCCC(=O)N[C@H]1C[C@@H](O)[C@@H](NCCN)NC(=O)[C@@H]2[C@@H](O)CCN2C(=O)[C@H]([C@H](O)CCN)NC(=O)[C@H]([C@H](O)[C@@H](O)c2ccc(O)cc2)NC(=O)[C@@H]2C[C@@H](O)CN2C(=O)[C@H]([C@@H](C)O)NC1=O [CASPOFUNGIN] | 0.12 (≈ 0.11 µM) | 0.12 (≈ 0.11 µM) | 0.12 (≈ 0.11 µM) | 2 (≈ 1.83 µM) | 0.25 (≈ 0.229 µM) | 0.25 (≈ 0.229 µM) | 8 (≈ 7.32 µM) | 0.25 (≈ 0.229 µM) | 1 (≈ 0.915 µM) | 0.03 (≈ 0.0274 µM) | 0.5 (≈ 0.457 µM) | 0.12 (≈ 0.11 µM) | 1 (≈ 0.915 µM) | 0.03 (≈ 0.0274 µM) | 1 (≈ 0.915 µM) | 0.03 (≈ 0.0274 µM) | 2 (≈ 1.83 µM) | 0.5 (≈ 0.457 µM) | 
3 | CC[C@@H]([C@H](C)O)n1ncn(-c2ccc(N3CCN(c4ccc(OC[C@@H]5CO[C@@](Cn6cncn6)(c6ccc(F)cc6F)C5)cc4)CC3)cc2)c1=O [POSACONAZOLE] |  | 0.12 (≈ 0.171 µM) | 0.03 (≈ 0.0428 µM) | 0.12 (≈ 0.171 µM) | 0.01 (≈ 0.0143 µM) | 0.12 (≈ 0.171 µM) | 0.25 (≈ 0.357 µM) | 0.03 (≈ 0.0428 µM) | 0.12 (≈ 0.171 µM) | 0.25 (≈ 0.357 µM) |  | 0.5 (≈ 0.713 µM) | 0.03 (≈ 0.0428 µM) | 0.03 (≈ 0.0428 µM) | 0.25 (≈ 0.357 µM) | 0.03 (≈ 0.0428 µM) |  |  | MIC (Clavispora lusitaniae): 0.03 µg/mL (≈ 0.0428 µM)
4 | CCCCCOc1ccc(-c2cc(-c3ccc(C(=O)N[C@H]4C[C@@H](O)[C@@H](O)NC(=O)[C@@H]5[C@@H](O)[C@@H](C)CN5C(=O)[C@H]([C@H](O)CC(N)=O)NC(=O)[C@H]([C@H](O)[C@@H](O)c5ccc(O)c(OS(=O)(=O)O)c5)NC(=O)[C@@H]5C[C@@H](O)CN5C(=O)[C@H]([C@@H](C)O)NC4=O)cc3)no2)cc1 [MICAFUNGIN] (X1-[Orn(4R-OH,5R-OH)]T[Hyp][hTyr(3S-OH,4S-OH,3'-OSO3H)][Gln(3R-OH)][Pro(3S-OH,4S-Me)]; lactam 1-C) |  | 0.06 (≈ 0.0472 µM) | 0.03 (≈ 0.0236 µM) | 2 (≈ 1.57 µM) | 0.03 (≈ 0.0236 µM) | 0.12 (≈ 0.0945 µM) | 4 (≈ 3.15 µM) | 0.03 (≈ 0.0236 µM) | 0.25 (≈ 0.197 µM) | 0.03 (≈ 0.0236 µM) |  | 0.12 (≈ 0.0945 µM) | 0.12 (≈ 0.0945 µM) | 0.5 (≈ 0.394 µM) | 0.25 (≈ 0.197 µM) | 0.03 (≈ 0.0236 µM) | 0.5 (≈ 0.394 µM) | 0.5 (≈ 0.394 µM) | 
5 | Nc1nc(=O)[nH]cc1F [FLUCYTOSINE] |  | 2 (≈ 15.5 µM) | 0.12 (≈ 0.93 µM) | 0.5 (≈ 3.87 µM) | 0.12 (≈ 0.93 µM) | 0.5 (≈ 3.87 µM) | 0.12 (≈ 0.93 µM) | 0.5 (≈ 3.87 µM) | 0.12 (≈ 0.93 µM) | 64 (≈ 496 µM) |  | 2 (≈ 15.5 µM) | 2 (≈ 15.5 µM) | 0.12 (≈ 0.93 µM) | 0.25 (≈ 1.94 µM) | 0.12 (≈ 0.93 µM) |  |  | 
6 | CCC(C)n1ncn(-c2ccc(N3CCN(c4ccc(OCC5COC(Cn6cncn6)(c6ccc(Cl)cc6Cl)O5)cc4)CC3)cc2)c1=O (configuration not stated) [ITRACONAZOLE] |  | 0.5 (≈ 0.709 µM) | 0.12 (≈ 0.17 µM) | 0.12 (≈ 0.17 µM) | 0.06 (≈ 0.085 µM) | 0.12 (≈ 0.17 µM) | 0.25 (≈ 0.354 µM) | 0.03 (≈ 0.0425 µM) | 1 (≈ 1.42 µM) | 0.12 (≈ 0.17 µM) | 0.12 (≈ 0.17 µM) | 0.12 (≈ 0.17 µM) | 0.25 (≈ 0.354 µM) | 0.25 (≈ 0.354 µM) | 0.5 (≈ 0.709 µM) | 0.12 (≈ 0.17 µM) |  |  | MIC (Candida tropicalis): 0.12 µg/mL (≈ 0.17 µM); MIC (Nakaseomyces glabratus): 0.5 µg/mL (≈ 0.709 µM)
7 | C[C@@H](c1ncncc1F)[C@](O)(Cn1cncn1)c1ccc(F)cc1F [VORICONAZOLE] | 0.01 (≈ 0.0286 µM) | 0.03 (≈ 0.0859 µM) | 0.03 (≈ 0.0859 µM) | 0.06 (≈ 0.172 µM) | 0.03 (≈ 0.0859 µM) | 0.12 (≈ 0.344 µM) | 4 (≈ 11.5 µM) | 0.01 (≈ 0.0286 µM) | 0.06 (≈ 0.172 µM) | 0.06 (≈ 0.172 µM) |  | 1 (≈ 2.86 µM) | 0.5 (≈ 1.43 µM) | 0.12 (≈ 0.344 µM) | 0.5 (≈ 1.43 µM) | 0.25 (≈ 0.716 µM) |  |  | MIC (Candida parapsilosis [1]): 0.06 µg/mL (≈ 0.172 µM)
8 | OC(Cn1cncn1)(Cn1cncn1)c1ccc(F)cc1F [FLUCONAZOLE] |  | 0.5 (≈ 1.63 µM) |  | 4 (≈ 13.1 µM) | 0.12 (≈ 0.392 µM) | 2 (≈ 6.53 µM) | 0.12 (≈ 0.392 µM) | 2 (≈ 6.53 µM) |  | 1 (≈ 3.27 µM) | 32 (≈ 104 µM) | 32 (≈ 104 µM) | 4 (≈ 13.1 µM) | 2 (≈ 6.53 µM) | 16 (≈ 52.2 µM) |  |  |  | 
9 | CCCCCOc1ccc(-c2ccc(-c3ccc(C(=O)N[C@H]4C[C@@H](O)[C@@H](O)NC(=O)[C@@H]5[C@@H](O)[C@@H](C)CN5C(=O)[C@H]([C@@H](C)O)NC(=O)[C@H]([C@H](O)[C@@H](O)c5ccc(O)cc5)NC(=O)[C@@H]5C[C@@H](O)CN5C(=O)[C@H]([C@@H](C)O)NC4=O)cc3)cc2)cc1 [ANIDULAFUNGIN] ({pTerphenylCO(4''-OnC5H11)}-[Orn(4R-OH,5R-OH)]T[Hyp][hTyr(3S-OH,4S-OH)]T[Pro(3S-OH,4S-Me)]; lactam 1-C) |  | 0.12 (≈ 0.105 µM) | 0.03 (≈ 0.0263 µM) | 2 (≈ 1.75 µM) | 0.03 (≈ 0.0263 µM) | 0.25 (≈ 0.219 µM) | 16 (≈ 14 µM) | 0.12 (≈ 0.105 µM) | 0.5 (≈ 0.438 µM) | 0.03 (≈ 0.0263 µM) |  | 0.06 (≈ 0.0526 µM) | 1 (≈ 0.877 µM) | 1 (≈ 0.877 µM) | 0.12 (≈ 0.105 µM) | 0.03 (≈ 0.0263 µM) | 0.5 (≈ 0.438 µM) | 0.25 (≈ 0.219 µM) | 
